Test system: HEK-293T
Assay: Multiplex assay against HEK293T;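 on Population Tubulin-Different-Phenotype (%): share of the cells with healthy nuclei that show this phenotype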
Format: toxicity, cell-based
Settings: human
Summary of the method: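 Phenotypes for tubulin, mitochondrial mass and membrane permeability are expressed as per cents of healthy-nucleus cells. Cells were stained live at seeding with Hoechst33342, BioTracker Green Microtubule Cytoskeleton Dye, MitoTracker Red and Annexin V Alexa Fluor 680, then imaged after compound addition on a CQ1 microscope at 37°C and 5% CO2. Machine-learning gating in CellPathfinder separated Hoechst high-intensity objects from normal cells, divided normal cells by nuclear state (healthy, pyknosed, fragmented) and divided pyknosed cells into mitotic or apoptotic.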

[1] = 12 h, 1 µM, compound concentration 1 uM, replicate 1
[2] = 12 h, 1 µM, compound concentration 1 uM, replicate 2
[3] = 12 h, 10 µM, compound concentration 10 uM, replicate 1
[4] = 12 h, 10 µM, compound concentration 10 uM, replicate 2
[5] = 24 h, 1 µM, compound concentration 1 uM, replicate 1
[6] = 24 h, 1 µM, compound concentration 1 uM, replicate 2
[7] = 24 h, 10 µM, compound concentration 10 uM, replicate 1
[8] = 24 h, 10 µM, compound concentration 10 uM, replicate 2
[9] = 48 h, 1 µM, compound concentration 1 uM, replicate 1
[10] = 48 h, 1 µM, compound concentration 1 uM, replicate 2
[11] = 48 h, 10 µM, compound concentration 10 uM, replicate 1
[12] = 48 h, 10 µM, compound concentration 10 uM, replicate 2

SMILES: COc1cc(N2CCN(C)CC2)ccc1Nc1ncc2c(n1)N(C)c1ccccc1C(=O)N2C
- Population Apoptotic (%) [1]: 46%
- Population Fragmented Nuclei (%) [1]: 8%
- Population Healthy Nuclei (%) [1]: 45%
- Population Hoechst High Intensity Objects (%) [1]: 6%
- Population Membrane Permeable-Phenotype (%) [1]: 1%
- Population Mitochondria Different-Phenotype (%) [1]: 90%
- Population Mitotic Cells (%) [1]: 53%
- Population Normal (%) [1]: 93%
- Population Pyknosed Nuclei (%) [1]: 45%
- Population Tubulin-Different-Phenotype (%) [1]: 40%
- Total Cell Count [1]: 359
- Population Apoptotic (%) [2]: 18%
- Population Fragmented Nuclei (%) [2]: 3%
- Population Healthy Nuclei (%) [2]: 37%
- Population Hoechst High Intensity Objects (%) [2]: 3%
- Population Membrane Permeable-Phenotype (%) [2]: 6%
- Population Mitochondria Different-Phenotype (%) [2]: 42%
- Population Mitotic Cells (%) [2]: 82%
- Population Normal (%) [2]: 96%
- Population Pyknosed Nuclei (%) [2]: 58%
- Population Tubulin-Different-Phenotype (%) [2]: 23%
- Total Cell Count [2]: 176
- Population Apoptotic (%) [3]: 62%
- Population Fragmented Nuclei (%) [3]: 12%
- Population Healthy Nuclei (%) [3]: 17%
- Population Hoechst High Intensity Objects (%) [3]: 13%
- Population Membrane Permeable-Phenotype (%) [3]: 23%
- Population Mitochondria Different-Phenotype (%) [3]: 92%
- Population Mitotic Cells (%) [3]: 37%
- Population Normal (%) [3]: 86%
- Population Pyknosed Nuclei (%) [3]: 70%
- Population Tubulin-Different-Phenotype (%) [3]: 84%
- Total Cell Count [3]: 172
- Population Apoptotic (%) [4]: 58%
- Population Fragmented Nuclei (%) [4]: 8%
- Population Healthy Nuclei (%) [4]: 15%
- Population Hoechst High Intensity Objects (%) [4]: 6%
- Population Membrane Permeable-Phenotype (%) [4]: 7%
- Population Mitochondria Different-Phenotype (%) [4]: 96%
- Population Mitotic Cells (%) [4]: 41%
- Population Normal (%) [4]: 93%
- Population Pyknosed Nuclei (%) [4]: 76%
- Population Tubulin-Different-Phenotype (%) [4]: 100%
- Total Cell Count [4]: 190
- Population Apoptotic (%) [5]: 38%
- Population Fragmented Nuclei (%) [5]: 4%
- Population Healthy Nuclei (%) [5]: 58%
- Population Hoechst High Intensity Objects (%) [5]: 6%
- Population Membrane Permeable-Phenotype (%) [5]: 1%
- Population Mitochondria Different-Phenotype (%) [5]: 75%
- Population Mitotic Cells (%) [5]: 61%
- Population Normal (%) [5]: 93%
- Population Pyknosed Nuclei (%) [5]: 37%
- Population Tubulin-Different-Phenotype (%) [5]: 26%
- Total Cell Count [5]: 423
- Population Apoptotic (%) [6]: 9%
- Population Fragmented Nuclei (%) [6]: 5%
- Population Healthy Nuclei (%) [6]: 48%
- Population Hoechst High Intensity Objects (%) [6]: 2%
- Population Membrane Permeable-Phenotype (%) [6]: 7%
- Population Mitochondria Different-Phenotype (%) [6]: 40%
- Population Mitotic Cells (%) [6]: 90%
- Population Normal (%) [6]: 97%
- Population Pyknosed Nuclei (%) [6]: 45%
- Population Tubulin-Different-Phenotype (%) [6]: 22%
- Total Cell Count [6]: 225
- Population Apoptotic (%) [7]: 69%
- Population Fragmented Nuclei (%) [7]: 9%
- Population Healthy Nuclei (%) [7]: 19%
- Population Hoechst High Intensity Objects (%) [7]: 10%
- Population Membrane Permeable-Phenotype (%) [7]: 13%
- Population Mitochondria Different-Phenotype (%) [7]: 96%
- Population Mitotic Cells (%) [7]: 30%
- Population Normal (%) [7]: 89%
- Population Pyknosed Nuclei (%) [7]: 71%
- Population Tubulin-Different-Phenotype (%) [7]: 93%
- Total Cell Count [7]: 170
- Population Apoptotic (%) [8]: 76%
- Population Fragmented Nuclei (%) [8]: 7%
- Population Healthy Nuclei (%) [8]: 20%
- Population Hoechst High Intensity Objects (%) [8]: 5%
- Population Membrane Permeable-Phenotype (%) [8]: 2%
- Population Mitochondria Different-Phenotype (%) [8]: 94%
- Population Mitotic Cells (%) [8]: 23%
- Population Normal (%) [8]: 94%
- Population Pyknosed Nuclei (%) [8]: 72%
- Population Tubulin-Different-Phenotype (%) [8]: 97%
- Total Cell Count [8]: 195
- Population Apoptotic (%) [9]: 36%
- Population Fragmented Nuclei (%) [9]: 8%
- Population Healthy Nuclei (%) [9]: 71%
- Population Hoechst High Intensity Objects (%) [9]: 8%
- Population Membrane Permeable-Phenotype (%) [9]: 1%
- Population Mitochondria Different-Phenotype (%) [9]: 23%
- Population Mitotic Cells (%) [9]: 63%
- Population Normal (%) [9]: 91%
- Population Pyknosed Nuclei (%) [9]: 19%
- Population Tubulin-Different-Phenotype (%) [9]: 11%
- Total Cell Count [9]: 613
- Population Apoptotic (%) [10]: 18%
- Population Fragmented Nuclei (%) [10]: 6%
- Population Healthy Nuclei (%) [10]: 72%
- Population Hoechst High Intensity Objects (%) [10]: 2%
- Population Membrane Permeable-Phenotype (%) [10]: 6%
- Population Mitochondria Different-Phenotype (%) [10]: 7%
- Population Mitotic Cells (%) [10]: 81%
- Population Normal (%) [10]: 97%
- Population Pyknosed Nuclei (%) [10]: 20%
- Population Tubulin-Different-Phenotype (%) [10]: 16%
- Total Cell Count [10]: 357
- Population Apoptotic (%) [11]: 69%
- Population Fragmented Nuclei (%) [11]: 16%
- Population Healthy Nuclei (%) [11]: 33%
- Population Hoechst High Intensity Objects (%) [11]: 15%
- Population Membrane Permeable-Phenotype (%) [11]: 3%
- Population Mitochondria Different-Phenotype (%) [11]: 100%
- Population Mitotic Cells (%) [11]: 30%
- Population Normal (%) [11]: 84%
- Population Pyknosed Nuclei (%) [11]: 49%
- Population Tubulin-Different-Phenotype (%) [11]: 91%
- Total Cell Count [11]: 210
- Population Apoptotic (%) [12]: 70%
- Population Fragmented Nuclei (%) [12]: 11%
- Population Healthy Nuclei (%) [12]: 28%
- Population Hoechst High Intensity Objects (%) [12]: 10%
- Population Membrane Permeable-Phenotype (%) [12]: 1%
- Population Mitochondria Different-Phenotype (%) [12]: 96%
- Population Mitotic Cells (%) [12]: 29%
- Population Normal (%) [12]: 89%
- Population Pyknosed Nuclei (%) [12]: 59%
- Population Tubulin-Different-Phenotype (%) [12]: 94%
- Total Cell Count [12]: 211

From ChEMBL document CHEMBL4689842, “EUbOPEN Chemogenomics Library wave 1” (2021)
